Bioassay records (PubChem)
TRPC4 agonist: activators of mouse TRPC4 channel, primary screen, Fluo4 calcium, HEK293 TRPC4beta/mu-opioid cells; Short transient receptor potential channel 4 (Mus musculus), Q9QUQ5; Fluo4 calcium fluorescence; active compounds read high; B-score at 10 µM; 310,000 compounds, 0.49% hits; AID 2237, 2010;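 active = B-score above 5 SD of library B-scores, and initial fluorescence ratio not above library mean plus 5 SD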;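 note: positive B-score marks a calcium rise read as TRPC4 activation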
Target sequence (Q9QUQ5 whole entry, looked up): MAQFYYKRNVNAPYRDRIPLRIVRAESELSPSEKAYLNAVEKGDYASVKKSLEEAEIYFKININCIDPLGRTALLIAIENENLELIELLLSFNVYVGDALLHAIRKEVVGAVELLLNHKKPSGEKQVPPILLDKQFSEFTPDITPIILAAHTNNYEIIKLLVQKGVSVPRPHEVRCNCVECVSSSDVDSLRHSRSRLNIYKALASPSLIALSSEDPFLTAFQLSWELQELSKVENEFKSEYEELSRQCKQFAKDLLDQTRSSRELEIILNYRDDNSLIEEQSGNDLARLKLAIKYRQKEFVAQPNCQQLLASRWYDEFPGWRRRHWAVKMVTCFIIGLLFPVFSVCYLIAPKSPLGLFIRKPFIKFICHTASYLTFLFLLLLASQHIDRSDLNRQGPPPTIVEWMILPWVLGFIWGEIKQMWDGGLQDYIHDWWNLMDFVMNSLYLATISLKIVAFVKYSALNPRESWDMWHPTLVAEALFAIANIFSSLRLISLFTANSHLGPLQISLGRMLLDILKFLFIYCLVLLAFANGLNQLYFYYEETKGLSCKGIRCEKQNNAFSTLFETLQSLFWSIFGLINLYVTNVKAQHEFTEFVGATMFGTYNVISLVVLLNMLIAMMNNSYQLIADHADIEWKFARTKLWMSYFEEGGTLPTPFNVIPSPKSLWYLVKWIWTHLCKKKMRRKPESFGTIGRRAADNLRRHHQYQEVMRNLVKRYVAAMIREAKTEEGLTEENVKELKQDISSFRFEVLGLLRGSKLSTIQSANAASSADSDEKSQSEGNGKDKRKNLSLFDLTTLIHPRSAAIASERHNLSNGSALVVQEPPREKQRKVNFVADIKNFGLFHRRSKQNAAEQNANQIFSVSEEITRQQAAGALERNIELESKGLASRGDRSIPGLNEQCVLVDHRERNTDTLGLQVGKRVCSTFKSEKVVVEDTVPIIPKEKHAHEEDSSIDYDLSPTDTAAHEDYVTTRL
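Incubation: 45 min room-temperature Fluo4 loading, 110 s read / System: HEK293 cells stably co-expressing mouse TRPC4beta and mu-opioid receptor / Signal: Fluo4 fluorescence, kinetic / Control set: buffer (low) and maximal DAMGO (high) / Measure: integrated baseline-normalised fluorescence ratio, converted to per-well B score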
TRPC6 activator: mouse TRPC6 channel activators, primary screen, cell-based, HEK293, membrane potential dye; Short transient receptor potential channel 6 (Mus musculus), Q61143; AID 2550, 2010; HEK293-TRPC6 membrane potential dye fluorescence; active compounds read high; 310,000 compounds, 0.13% hits; B-score at 10 µM;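 active = B-score of the integrated fluorescence ratio above library mean plus 3 SD, and starting fluorescence ratio within library mean plus 5 SD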;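 note: higher score means more depolarization so channel activation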
TRPC6 inh: mouse TRPC6 channel inhibitors, primary screen, cell-based, HEK293, membrane potential dye; Short transient receptor potential channel 6 (Mus musculus), Q61143; ACh-evoked depolarization; active compounds read low; B-score at 10 µM; 310,000 compounds, 1.1% hits; AID 2553, 2010;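 active = B-score under library mean minus 3 SD, initial fluorescence not abnormally high, positive integrated signal ratio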;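 note: B-score derived from integrated fluorescence ratio over the kinetic read; more negative B-score means stronger inhibition of depolarization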
TRPC4 PAM: positive allosteric modulators of TRPC4, primary screen, cell-based, mouse TRPC4beta, HEK293 mu-opioid, Fluo-4 calcium; Short transient receptor potential channel 4 (Mus musculus), Q9QUQ5; DAMGO EC20, Fluo-4 Ca2+ flux; active compounds read high; B-score at 10 µM; 310,000 compounds, 0.42% hits; AID 2227, 2009;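 active = B-score of calcium response area above 5 SD of library B-scores, with initial fluorescence ratio within 5 SD of library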;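 note: B-score of integrated fluorescence ratio over time as area under calcium response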
TRPC4 block: inhibitors of mouse TRPC4 channel, primary screen, Fluo4 calcium, HEK293 TRPC4beta/mu-opioid cells. Short transient receptor potential channel 4 (Mus musculus), Q9QUQ5. DAMGO-evoked Fluo4 calcium flux; active compounds read low. B-score at 10 µM. 300,000 compounds, 0.39% hits. AID 2247, 2010;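 active = B-score over 3 SD under the library average, no early fluorescence shift, positive overall ratio signal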
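Material: HEK293 cells with stable TRPC4beta plus mu-opioid receptor expression / Probe or stimulus: DAMGO in two steps, submaximal then maximal / Compound: single concentration per test compound / Technique: kinetic Fluo4 fluorescence imaging of calcium influx / Read-out: per-well B score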
Starred values were filed as active, the others as inactive; i = inactive. Shown are actives, neighbours in structure and some others; about 2.3% of the full set was active somewhere.

SMILES	TRPC4 agonist	TRPC6 activator	TRPC6 inh	TRPC4 PAM	TRPC4 block
CC(C)(C)n1nnnc1C(c1ccncc1)N(Cc1ccccc1)Cc1ccco1 (configuration not stated)	i	i	i	10*	i
CCOC(=O)C1(Cc2ccccc2)CCN(Cc2cccn2-c2nccs2)CC1	46*	i	i	i	i
CCN1CCN(c2ccc(S(=O)(=O)N3CCOCC3)cc2NC(=O)c2ccccc2OC(F)F)CC1	131*	i	i	i	i
CCCCN1C2=NC(c3ccccc3)CN2c2ccccc21 (configuration not stated)	i	i	i	i	-6*
CCOc1nc2cnccc2n(CC(=O)Nc2cccc(C)c2C)c1=O	i	i	i	i	i
O=C(O)c1ccc(N2CCc3ccccc32)c([N+](=O)[O-])c1	i	i	i	i	i
CCOc1ccccc1O[C@H](c1ccccc1)[C@H]1CNCCO1	161*	i	i	i	i
O=C(N/N=C/c1sc(N2CCOCC2)nc1-c1ccccc1)c1ccc(O)cc1	i	i	i	i	i
COc1ccccc1C(=O)N1CCCC1(C#N)c1ccccc1 (configuration not stated)	i	i	i	i	i
Cc1c(C)n(Cc2ccccc2)c2ccc(C(=O)NCCN3CCOCC3)cc12	i	i	i	i	i
O=C(CS(=O)(=O)c1cn(Cc2ccc(Cl)cc2)c2ccccc12)N1CCCC1	i	i	i	i	i
Cc1ccc(N(C(=O)c2snc(C(N)=O)c2N)C(C(=O)NCC2CCCO2)c2ccc(C)o2)c(C)c1 (configuration not stated)	i	i	i	i	-7*
O=C(NCCOc1ccccc1F)C1CCC(=O)N(CC2CCCCC2)C1 (configuration not stated)	i	i	i	i	i
Cc1onc(-c2ccccc2)c1C(=O)NC(=S)NNC(=O)c1ccco1	84*	i	i	i	i
Cc1ccc(S(=O)(=O)NCCc2cn3nc(C)c(C)nc3n2)cc1C	i	i	i	i	i
Cc1ccc(S(=O)(=O)NCCC(=O)Nc2cccc(Cl)c2)cc1	i	i	i	i	i
COc1ccc(-c2nn(-c3ccccc3)cc2C(=O)NCC2CCCO2)cc1 (configuration not stated)	49*	i	i	i	i
CC1(c2ccc(OC(F)F)cc2)NC(=O)N(CC(=O)Nc2ccc(F)cc2)C1=O (configuration not stated)	i	i	i	i	i
O=C(COc1ccc(F)cc1)c1c(O)cc(O)cc1O	i	i	i	i	-6*
CN(C)C(CNC(=O)/C=C/c1cccc(Cl)c1)c1ccccc1 (configuration not stated)	199*	i	i	i	i
CCOC(=O)C1CCN(c2cc3c(cc2NC(=O)c2ccccc2Br)n(C)c(=O)n3C)CC1	i	i	i	i	i
CCc1ccc(Nc2n[n+](-c3ccccc3)c(-c3ccc(N(CC)CC)cc3)s2)cc1	i	i	i	i	i
CCOC(=O)C1=NN(C(=O)COc2ccccc2)C(O)(c2ccc(Br)cc2)C1 (configuration not stated)	47*	i	i	i	i
COC(=O)CS(=O)(=O)c1nnc([C@H](Cc2ccccc2)NC(=O)OC(C)(C)C)o1	i	i	i	i	-5*
CNCc1ccccc1Sc1cccc2ccccc12	46*	i	i	i	-6*
SMILES	TRPC4 agonist	TRPC6 activator	TRPC6 inh	TRPC4 PAM	TRPC4 block
O=C(Cc1ccccc1)NNS(=O)(=O)c1ccccc1[N+](=O)[O-]	i	i	i	i	i
COc1cc(/C=C/C(=O)OCC(=O)NC2CCS(=O)(=O)C2)ccc1O (configuration not stated)	i	i	i	i	i
COc1cc2ccccc2nn1	i	i	i	i	i
O=C(NCc1ccccc1Cl)c1cnc2ccccc2n1	i	i	i	56*	i
CCCCNC(=O)CCn1nc(-c2ccccc2)ccc1=O	i	i	i	i	i
CCN(CCNC(=O)C1CCN(Cc2nc(-c3ccc(Cl)cc3)oc2C)CC1)c1ccccc1	i	i	-6.6*	i	i
N=C(N)SCc1ccc(O)c([N+](=O)[O-])c1	i	i	i	i	i
O=C(NCCCN1CCOCC1)c1ccc(NC(=O)C2COc3ccccc3O2)cc1 (configuration not stated)	78*	i	i	i	-6*
CCNC(=O)CSc1nc2ccccc2c(=O)n1-c1cc(OC)ccc1OC	i	i	i	i	i
CCOC(=O)N1CCN(S(=O)(=O)c2c(C)nc3scc(C)n3c2=O)CC1	i	i	i	i	i
CCN(CC)CCCNC(=O)c1cc2c(-c3cccc(OC)c3)nn(C)c2s1	79*	i	i	13*	i
CCN(CC)CCn1c(NC(=O)c2ccc(Cl)cc2)nc2ccccc21	i	i	i	i	i
CCOc1ccccc1CN1CCNC(=O)C1CC(=O)N(C)CCc1ccccn1 (configuration not stated)	153*	i	i	i	i
CSc1nnc(Cc2sc(-c3ccccc3)nc2-c2ccccc2)o1	i	i	i	20*	i
CC(C)(C)CC(=O)Nc1nnc(C(F)(F)F)s1	i	i	i	i	i
Cc1ccc2c(cnn2C(=O)CCC(=O)NC2CCCCC2)c1	i	i	i	i	i
Cc1ccc2nc3c(cc(C(=O)NCCc4ccccc4)c(=N)n3CCN3CCOCC3)c(=O)n2c1	i	i	i	i	i
CN(C)CCCN(C(=O)CCOc1ccccc1)c1nc2c(F)cccc2s1	i	i	-5.1*	i	i
O=C(O)/C=C\C(=O)Nc1ccc(N2CCN(c3ccc(Cl)c(Cl)c3)CC2)cc1	i	i	i	i	-6*
Cc1ccc(C)c(OCCCCn2ccnc2)c1	133*	i	i	i	i
COCCSc1ccccc1C(=O)N1CCC(Cc2ccccc2)CC1	44*	i	i	i	-7*
COc1cccc(Cn2c(Oc3ccccc3)nc3c2c(=O)n(C)c(=O)n3C)c1	i	i	i	i	-6*
